Assay outcomes (PubChem BioAssay)
An excerpt weighted towards active compounds, which were near 1.3% of everything screened.
DAGLB inh: DAGLB lipase inhibitors, primary screen, biochemical, fluorescence, HTS; Diacylglycerol lipase-beta (Homo sapiens), Q8NCG7; HEK293T DAGLB membrane lysate, EnzChek fluorogenic substrate; inhibition, % at 5.17 µM; actives 0.059% (n = 340,000); AID 504411, 2011; in the data active = inhibition above about 34%
ANO1 activ: TMEM16A chloride channel activators or potentiators, primary screen, cell-based, HTS; Anoctamin-1 (Mus musculus), Q8BHY3; HEK293 TMEM16A/YFP-H148Q/I152L, iodide quench fluorescence; active compounds read low; B-score at 10 µM; actives 0.3% (n = 340,000); AID 623877, 2012;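 active = fluorescence-ratio B-score plate-corrected deviation score at least 3 library SD below zero, with starting fluorescence score within 5 deviations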;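 note: channel opened by trigger with iodide after compound preincubation; score built on the fluorescence ratio of max minus min over baseline; more negative score means more quench and so TMEM16A activation or potentiation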
Target sequence (Q8BHY3 whole entry, looked up): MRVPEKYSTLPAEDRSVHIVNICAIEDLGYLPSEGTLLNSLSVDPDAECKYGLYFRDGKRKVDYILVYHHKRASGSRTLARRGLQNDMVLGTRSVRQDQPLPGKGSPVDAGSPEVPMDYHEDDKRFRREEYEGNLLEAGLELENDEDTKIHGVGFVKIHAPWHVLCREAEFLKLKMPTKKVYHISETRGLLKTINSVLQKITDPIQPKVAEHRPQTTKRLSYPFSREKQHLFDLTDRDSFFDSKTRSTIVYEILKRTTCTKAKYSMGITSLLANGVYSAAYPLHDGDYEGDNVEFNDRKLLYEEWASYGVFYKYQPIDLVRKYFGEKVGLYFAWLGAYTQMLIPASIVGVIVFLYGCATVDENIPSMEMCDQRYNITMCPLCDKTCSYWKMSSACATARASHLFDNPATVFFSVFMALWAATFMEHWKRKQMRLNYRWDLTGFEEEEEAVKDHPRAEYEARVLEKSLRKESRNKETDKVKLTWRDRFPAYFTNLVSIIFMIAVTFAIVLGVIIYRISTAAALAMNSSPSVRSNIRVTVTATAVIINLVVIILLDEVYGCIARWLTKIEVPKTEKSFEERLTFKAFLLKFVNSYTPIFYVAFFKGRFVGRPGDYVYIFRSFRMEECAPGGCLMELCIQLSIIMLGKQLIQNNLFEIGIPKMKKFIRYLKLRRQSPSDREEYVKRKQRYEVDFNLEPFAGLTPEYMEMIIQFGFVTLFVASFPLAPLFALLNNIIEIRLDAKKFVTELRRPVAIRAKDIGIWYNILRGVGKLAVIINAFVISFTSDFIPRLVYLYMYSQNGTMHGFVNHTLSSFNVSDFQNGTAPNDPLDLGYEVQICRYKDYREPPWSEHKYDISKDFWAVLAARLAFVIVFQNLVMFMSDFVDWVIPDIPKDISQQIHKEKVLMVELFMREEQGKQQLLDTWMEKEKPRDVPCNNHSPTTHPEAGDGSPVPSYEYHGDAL
TMEM16A inh: TMEM16A chloride channel inhibitors, primary screen, cell-based, HTS; Anoctamin-1 (Mus musculus), Q8BHY3; HEK293 TMEM16A/YFP iodide influx fluorescence, ionomycin; normalized B-score (activity score, 25-100; higher = stronger inhibition) at 10 µM; actives 1.2% (n = 310,000); AID 588511, 2011;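 active = ratio plate-corrected score three or more library SD toward inhibition, starting fluorescence score within five deviations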;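 note: score derived from kinetic fluorescence span divided by baseline fluorescence per well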
MT1-MMP act inh: blockers of MT1-MMP proenzyme processing, primary screen, HT1080 RFP-PRO-GFP cells, GFP/RFP fluorescence. GFP/RFP ratio fluorescence, overnight; percent of plate control window, DMSO zero. actives 0.061% (n = 360,000). Matrix metalloproteinase-14 (Homo sapiens), P50281. GFP/RFP ratio change, % at 20 µM;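 active = GFP/RFP ratio change of at least 30% with cell ATP level not reduced by more than half and red fluorescence within 50% of control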
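Compound: 20 µM single dose, 1% DMSO / System: HT1080 RFP-PRO-GFP cells / Controls: DMSO and RFP-L50D-GFP cell wells / Read-out basis: GFP/RFP fluorescence ratio / Schedule: overnight compound exposure at 37 °C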
TMEM16A reconf: TMEM16A chloride channel inhibitors, confirmation, cell-based, re-confirmation; HEK293 TMEM16A/YFP-H148Q, iodide quench fluorescence; ionomycin added to raise cell calcium; actives 39% (n = 2,300); shares compounds with TMEM16A inh; inhibition, % at 10 µM; AID 652189, 2013;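 active = mean duplicate percent inhibition, scaled so buffer wells are 0 and the reference blocker 100, over three buffer SD above buffer mean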
TMEM16A Ca cntr: calcium mobilization in TMEM16A/YFP HEK293 cells, confirmation, counter-screen for TMEM16A inhibitor project; calcium response (% of ionomycin), % at 10 µM; actives 2% (n = 2,300); shares compounds with TMEM16A inh; Fluo4 calcium mobilization;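 active = duplicate-averaged calcium signal over 20% of the ionomycin maximum, relative to buffer baseline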;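 note: each well's signal is peak minus trough fluorescence divided by its pre-addition baseline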
Parental YFP cnt: iodide YFP quench changes in parental YFP-HEK293, counter-screen for TMEM16A inhibitor project, cell-based; YFP ratio F(max-min)/F0 at 10 µM; 2,300 tested, under 10 active; ionomycin; shares compounds with TMEM16A inh; AID 652233, 2013;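 active = yellow fluorescent protein signal ratio exceeding the buffer control mean by over 5 SD of those controls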;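 note: ratio is mean of duplicate wells from kinetic YFP trace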
ClC-1 rat inh: ClC-1 chloride channel inhibition, selectivity assay for TMEM16A inhibitor project, cell-based, voltage-dependent ClC-1 | 2,300 tested, under 10 active | ratio percent, % at 10 µM | shares compounds with TMEM16A inh | CHO ClC-1-YFP, iodide influx fluorescence quench; iodide control reads 0, buffer control 100 | AID 652236, 2013;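 active = duplicate-mean ratio percent above the mean of iodide-only control wells, which defines zero, plus 5 of their SD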;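 note: higher percent means stronger block of ClC-1 iodide influx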
A number is an active result; 0 = inactive; - = not tested or not shown.

SMILES | DAGLB inh | ANO1 activ | TMEM16A inh | MT1-MMP act inh | TMEM16A reconf | TMEM16A Ca cntr | Parental YFP cnt | ClC-1 rat inh
CC(C(=O)O)N1C(=O)/C(=C/c2cccn2C)SC1=S (stereo not given) | 0 | 0 | 0 | 0 | - | - | - | -
O=C(N/N=C/c1ccc(O)cc1)c1ccc(COc2cc(Cl)ccc2Cl)o1 | 0 | -5.56 | 25 | 0 | 0 | 0 | 0 | 0
c1ccc(Cn2nnnc2C(c2cccs2)N2CCc3ccccc3C2)cc1 (stereo not given) | 0 | 0 | 0 | 0 | - | - | - | -
COc1ccc(C(=O)CSc2[nH]c(=O)cc(C(F)(F)F)c2C#N)cc1 | 0 | 0 | 25 | 0 | 22% | 0 | 0 | 0
Cc1cc(C)c2nc(SC3CCOC3=O)cc(C)c2c1 (stereo not given) | 0 | 0 | 0 | 0 | - | - | - | -
CCC(=O)c1ccc(N2CCN(C(=O)c3ccc(Br)cc3)CC2)c(F)c1 | 0 | 0 | 0 | 0 | - | - | - | -
Cc1nn(-c2ccc(Cl)cc2)c2[nH]c(CCl)cc(=O)c12 | 0 | 0 | 100 | 0 | 45.5% | 0 | 0 | 0
Cc1cc(C)nc(NCC(O)CNc2ccccc2Cl)n1 (stereo not given) | 0 | 0 | 25 | 0 | 35.5% | 0 | 0 | 0
CNC(=O)Nc1cccc(-c2cc(-c3c(Cl)cccc3Cl)no2)c1 | 0 | 0 | 100 | 0 | 26% | 0 | 0 | 0
O=C1NC(=O)C(c2ccccc2)N1 (stereo not given) | 0 | 0 | - | 0 | - | - | - | -
CC(C)COc1ccc(C2NC(=O)NC2=O)cc1 (stereo not given) | 0 | 0 | 100 | 0 | 0 | 0 | 0 | 0
CC1=C(C(=O)OCc2ccccc2)C(c2ccc(-c3ccccc3)cc2)NC(=O)N1CCCCCC(=O)O (stereo not given) | 0 | 0 | 100 | 0 | 31% | 0 | 0 | 0
Cc1nn(CC(=O)NC(=O)c2ccccc2)c(C)c1[N+](=O)[O-] | 0 | 0 | - | 0 | - | - | - | -
CN(Cc1ccco1)S(=O)(=O)c1nnc(NC(=O)c2cccc(Cl)c2)s1 | 0 | 0 | 25 | 0 | 26% | 0 | 0 | 0
CCN(CC)CCCOc1ccc(Cl)c(Cl)c1 | 0 | 0 | 100 | 0 | 0 | 0 | 0 | 0
COC(=O)C1=CN(CC2CCCO2)C=C(C(=O)OC)C1c1ccsc1 (stereo not given) | 0 | 0 | 100 | 0 | 0 | 0 | 0 | 0
NC1=NC[C@H](Cc2ccccc2)N1CCCCC1CCCCC1 | 0 | 0 | 25 | 0 | 38.0% | 0 | 0 | 0
CCn1c(CNc2ccc(Cl)cc2)nnc1SCC(=O)OC1CCCCC1 | 0 | 0 | 100 | 0 | 18% | 0 | 0 | 0
NC(=O)CSc1nnc(Cn2c(=O)sc3ccccc32)n1-c1cccc(Cl)c1 | 0 | 0 | 25 | 0 | 0 | 0 | 0 | 0
COc1ccc(C)cc1N(CC(=O)O)S(=O)(=O)c1ccc(C)cc1 | 0 | 0 | 0 | 0 | 0 | 0 | 0 | 0
COc1ccc(C(C)(NC(C)=O)c2nc(-c3cccc4cccnc34)cs2)cc1 (stereo not given) | - | - | - | 0 | - | - | - | -
CCCCNC(=O)c1[nH]c(=O)cnc1-c1ccccc1 | - | - | - | 0 | - | - | - | -
CCS(=O)(=O)N1CCN(S(=O)(=O)c2ccc(Cl)s2)CC1 | 0 | 0 | 0 | 0 | - | - | - | -
C=CCSC1=C(C#N)C(c2ccc(OCC)cc2)CC(=O)N1 (stereo not given) | 0 | 0 | 100 | 0 | 0 | 0 | 0 | 0
O=C(NCc1cccs1)C1C(=O)Nc2ccccc2C(=O)N1C1CCCC1 (stereo not given) | - | - | - | 0 | - | - | - | -
SMILES | DAGLB inh | ANO1 activ | TMEM16A inh | MT1-MMP act inh | TMEM16A reconf | TMEM16A Ca cntr | Parental YFP cnt | ClC-1 rat inh
CC1CCN(C(=O)CSc2nnc(CNc3ccc(F)cc3)n2Cc2ccco2)CC1 | 0 | 0 | 0 | 0 | - | - | - | -
Cc1ccc([C@H]2C[C@H](O)[C@@H](n3cc(-c4ccc(F)cc4)nn3)CN2CC2CCCCC2)cc1 | 0 | - | - | 0 | - | - | - | -
COc1ccc2nc(C)cc(N3CC(C)OC(C)C3)c2c1 (stereo not given) | 0 | 0 | 25 | 0 | 0 | 0 | 0 | 0
O=S(=O)(NCCOCC(F)(F)C(F)F)c1ccc2oc3ccccc3c2c1 | 0 | 0 | 25 | 0 | 24% | 0 | 0 | 0
Cc1cccnc1CN1CCN(C(=O)c2cc(COc3ccc4ncccc4c3)on2)CC1 | 0 | 0 | 25 | 0 | 22.0% | 0 | 0 | 0
COc1ccc(OCC(O)Cn2c(=N)n(Cc3ccccc3)c3ccccc32)cc1 (stereo not given) | 0 | 0 | 0 | 0 | - | - | - | -
OCC[C@@H]1NCc2cc(CO)cc(-c3ccccc3)c21 | 0 | - | - | 0 | - | - | - | -
CCOC(=O)c1nc(C)nc(Sc2n[nH]c(-c3cc(C(F)(F)F)cc(C(F)(F)F)c3)n2)c1C | 0 | 0 | 25 | 0 | 30.5% | 0 | 0 | 0
COC(=O)c1ccc(C)c(NC(=O)CCCN2C(=O)NC(C)(C)C2=O)c1 | 0 | 0 | - | 0 | - | - | - | -
CCOc1ccc(CCNC(=O)c2ccc(N3CCCC3=O)cc2)cc1OCC | 0 | 0 | 25 | 0 | 0 | 0 | 0 | 0
COc1ccc(-c2cc(=O)oc3c(O)c(O)ccc23)cc1 | 0 | 0 | 0 | 0 | - | - | - | -
c1ccc(C[n+]2cccc3c4ccccc4ccc32)cc1 | 0 | 0 | 25 | 0 | 0 | 0 | 0 | 0
OC[C@@H]1CN(Cc2ccc3c(c2)OCO3)C[C@H](n2cnc3c(NCc4ccncc4)ncnc32)O1 | - | - | - | 0 | - | - | - | -
Cc1csc(=O)n1CCC(=O)OCC(=O)c1c(N)n(CC(C)C)c(=O)n(C)c1=O | 0 | 0 | 0 | 0 | - | - | - | -
Cn1c(Cn2c(C(F)(F)F)nc3ccccc32)nc2ccccc21 | 0 | 0 | 0 | 0 | - | - | - | -
COc1cccc(C(=O)C2CCCN(C/C=C/c3ccccc3OC)C2)c1 (stereo not given) | 0 | 0 | 0 | 0 | - | - | - | -
CCCc1nc2ccc(NC(=O)c3cccs3)cc2c(=O)n1Cc1ccc(Cl)cc1 | 0 | 0 | 0 | 0 | - | - | - | -
COC(=O)CNC(c1ccccc1)c1cc(Br)ccc1NC(=O)OCc1ccccc1 (stereo not given) | 0 | 0 | 0 | 0 | 0 | 0 | 0 | 0
C=CCN(c1ccccc1)S(=O)(=O)c1cccc(C(=O)Nc2ccncc2)c1 | 0 | 0 | 100 | 0 | 20% | 0 | 0 | 0
